According to ChEMBL document CHEMBL1153534, “Design and synthesis of androgen receptor antagonists with bulky side chains for overcoming antiandrogen resistance” (J Med Chem, 2009):
The source made the active and inactive calls. The calls are words filed in the database; no cut-off is given here.

Columns and labels:
CWR22R = assay: Cytotoxicity against human 22Rv1 cells after 72 hrs by MTT assay; type: functional, cell-based; conditions: 22Rv1, 72 h
PC-3 [1] = assay: Cytotoxicity against human PC3 cells after 72 hrs by MTT assay; type: functional, cell-based; conditions: Homo sapiens, PC-3, 72 h; read-out: IC50
[2] = Cytotoxicity against human MDA PCa 2b cells after 72 hrs by MTT assay; type: functional, cell-based
PC-3 [3] = assay: Antiandrogenic activity in human PC3 cells expressing androgen receptor W741C mutant assessed as inhibition of DHT-induced ARE-dependent transactivation at 1 uM after 24 hrs by luciferase reporter gene assay; type: cell-based
How it was run: (§1)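 PC-3 cells, which lack endogenous AR, transiently transfected with plasmids expressing human AR (WT, T877A, W741C or H874Y) plus an ARE-driven MMTV-luc reporter. Cells were treated with or without 0.1 nM DHT. Firefly luciferase was standardized to a Renilla control and normalized to the 0.1 nM DHT signal. Mean ± sd.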

[4] = target: T1, Androgen receptor (Homo sapiens) (UniProt P10275); assay: Antiandrogenic activity in human PC3 cells expressing wild-type androgen receptor assessed as inhibition of DHT-induced ARE-dependent transactivation at 1 uM after 24 hrs by luciferase reporter gene assay; type: cell-based; conditions: PC-3; how it was run: as §1
T1 sequence (whole entry): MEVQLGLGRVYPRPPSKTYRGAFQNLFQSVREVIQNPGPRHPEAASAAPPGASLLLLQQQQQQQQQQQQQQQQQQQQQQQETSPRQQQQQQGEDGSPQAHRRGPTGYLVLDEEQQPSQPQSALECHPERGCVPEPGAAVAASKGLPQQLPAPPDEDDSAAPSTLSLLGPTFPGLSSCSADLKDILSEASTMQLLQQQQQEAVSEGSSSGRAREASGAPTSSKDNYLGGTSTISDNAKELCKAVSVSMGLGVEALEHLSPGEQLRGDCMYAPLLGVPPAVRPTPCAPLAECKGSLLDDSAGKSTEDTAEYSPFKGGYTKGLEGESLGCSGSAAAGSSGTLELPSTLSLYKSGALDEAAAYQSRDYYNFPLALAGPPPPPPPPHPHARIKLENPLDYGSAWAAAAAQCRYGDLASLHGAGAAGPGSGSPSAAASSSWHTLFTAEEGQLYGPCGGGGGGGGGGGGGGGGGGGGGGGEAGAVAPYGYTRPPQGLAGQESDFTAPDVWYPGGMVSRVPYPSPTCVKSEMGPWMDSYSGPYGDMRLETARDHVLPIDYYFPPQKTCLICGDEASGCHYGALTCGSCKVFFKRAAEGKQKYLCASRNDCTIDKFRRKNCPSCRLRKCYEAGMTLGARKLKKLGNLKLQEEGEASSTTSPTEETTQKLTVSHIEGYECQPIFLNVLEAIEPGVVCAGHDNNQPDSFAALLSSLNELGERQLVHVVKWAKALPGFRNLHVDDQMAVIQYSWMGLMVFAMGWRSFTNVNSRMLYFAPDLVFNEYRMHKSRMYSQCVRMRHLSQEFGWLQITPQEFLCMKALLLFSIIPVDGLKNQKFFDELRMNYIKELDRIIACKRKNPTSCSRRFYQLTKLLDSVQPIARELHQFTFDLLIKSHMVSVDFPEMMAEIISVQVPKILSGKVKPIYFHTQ

PC-3 [5] = assay: Antiandrogenic activity in human PC3 cells expressing androgen receptor H874Y mutant assessed as inhibition of DHT-induced ARE-dependent transactivation at 1 uM after 24 hrs by luciferase reporter gene assay; type: cell-based; how it was run: as §1
LNCaP [6] = assay: Suppression of DHT-stimulated growth of human LNCAP cells after 72 hrs; type: functional, cell-based
LNCaP [7] = assay: Cytotoxicity against human LNCAP cells after 72 hrs by MTT assay; type: functional, cell-based
[8] = target: T1, Androgen receptor (Homo sapiens); assay: Activity in human PC3 cells expressing wild-type androgen receptor assessed as ARE-dependent transactivation at 1 uM after 24 hrs by luciferase reporter gene assay in absence of DHT; type: cell-based; conditions: PC-3; how it was run: as §1
[9] = target: T2, Progesterone receptor (Homo sapiens) (UniProt P06401); assay: Agonist activity at human PR B-form expressed in human PC3 cells assessed as receptor transactivation at 1 uM after 24 hrs by luciferase reporter gene assay; type: functional, cell-based; conditions: PC-3
T2 sequence (whole entry): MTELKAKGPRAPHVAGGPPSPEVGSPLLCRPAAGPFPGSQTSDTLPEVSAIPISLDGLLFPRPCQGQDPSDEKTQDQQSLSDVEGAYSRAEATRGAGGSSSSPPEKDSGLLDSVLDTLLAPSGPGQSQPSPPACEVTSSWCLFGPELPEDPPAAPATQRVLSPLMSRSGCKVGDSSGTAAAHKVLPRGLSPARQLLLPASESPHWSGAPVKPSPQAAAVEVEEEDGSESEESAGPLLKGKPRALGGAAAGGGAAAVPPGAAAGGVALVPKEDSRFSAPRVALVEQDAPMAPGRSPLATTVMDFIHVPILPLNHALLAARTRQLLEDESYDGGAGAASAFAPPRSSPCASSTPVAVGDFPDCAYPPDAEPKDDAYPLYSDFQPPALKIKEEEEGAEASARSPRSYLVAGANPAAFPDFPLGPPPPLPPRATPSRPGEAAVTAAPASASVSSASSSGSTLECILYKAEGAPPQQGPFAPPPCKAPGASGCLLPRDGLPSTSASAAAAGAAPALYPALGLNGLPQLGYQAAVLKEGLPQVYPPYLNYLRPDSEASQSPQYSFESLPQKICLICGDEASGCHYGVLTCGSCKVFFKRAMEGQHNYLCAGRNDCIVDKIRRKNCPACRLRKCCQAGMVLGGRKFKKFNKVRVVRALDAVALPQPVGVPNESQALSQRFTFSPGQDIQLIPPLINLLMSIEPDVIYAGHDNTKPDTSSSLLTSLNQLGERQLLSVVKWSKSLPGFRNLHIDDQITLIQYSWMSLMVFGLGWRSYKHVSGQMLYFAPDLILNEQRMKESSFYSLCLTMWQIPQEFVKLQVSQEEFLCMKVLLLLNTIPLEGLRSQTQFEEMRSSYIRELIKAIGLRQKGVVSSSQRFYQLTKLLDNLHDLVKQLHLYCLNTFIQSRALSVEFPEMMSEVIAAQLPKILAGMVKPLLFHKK
How it was run: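 PC-3 cells carrying a luciferase reporter for transactivation by the human PR B form. Antagonist mode used 10 nM R5020 as the agonist. Agonist mode ran in the absence of R5020. Luciferase read-out.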

PC-3 [10] = assay: Activity in human PC3 cells expressing androgen receptor H874Y mutant assessed as ARE-dependent transactivation at 0.1 uM after 24 hrs by luciferase reporter gene assay in absence of DHT; type: cell-based; how it was run: as §1
[11] = tested on: Androgen receptor (Homo sapiens), P10275 [T878A]; assay: Activity in human PC3 cells expressing androgen receptor T877A mutant assessed as ARE-dependent transactivation at 0.1 uM after 24 hrs by luciferase reporter gene assay in absence of DHT; type: cell-based; conditions: PC-3; how it was run: as §1
[12] = Cytotoxicity against human C4-2B cells after 72 hrs by MTT assay; type: functional, cell-based; conditions: LNCaP C4-2B
PC-3 [13] = assay: Activity in human PC3 cells expressing androgen receptor H874Y mutant assessed as ARE-dependent transactivation at 1 uM after 24 hrs by luciferase reporter gene assay in absence of DHT; type: cell-based; how it was run: as §1
LNCaP [14] = assay: Suppression of DHT-stimulated growth of human LNCAP cells after 72 hrs with increasing concentration of DHT; type: functional, cell-based

Chain of Androgen receptor (Homo sapiens), P10275 [T878A] (P10275 whole entry T878A): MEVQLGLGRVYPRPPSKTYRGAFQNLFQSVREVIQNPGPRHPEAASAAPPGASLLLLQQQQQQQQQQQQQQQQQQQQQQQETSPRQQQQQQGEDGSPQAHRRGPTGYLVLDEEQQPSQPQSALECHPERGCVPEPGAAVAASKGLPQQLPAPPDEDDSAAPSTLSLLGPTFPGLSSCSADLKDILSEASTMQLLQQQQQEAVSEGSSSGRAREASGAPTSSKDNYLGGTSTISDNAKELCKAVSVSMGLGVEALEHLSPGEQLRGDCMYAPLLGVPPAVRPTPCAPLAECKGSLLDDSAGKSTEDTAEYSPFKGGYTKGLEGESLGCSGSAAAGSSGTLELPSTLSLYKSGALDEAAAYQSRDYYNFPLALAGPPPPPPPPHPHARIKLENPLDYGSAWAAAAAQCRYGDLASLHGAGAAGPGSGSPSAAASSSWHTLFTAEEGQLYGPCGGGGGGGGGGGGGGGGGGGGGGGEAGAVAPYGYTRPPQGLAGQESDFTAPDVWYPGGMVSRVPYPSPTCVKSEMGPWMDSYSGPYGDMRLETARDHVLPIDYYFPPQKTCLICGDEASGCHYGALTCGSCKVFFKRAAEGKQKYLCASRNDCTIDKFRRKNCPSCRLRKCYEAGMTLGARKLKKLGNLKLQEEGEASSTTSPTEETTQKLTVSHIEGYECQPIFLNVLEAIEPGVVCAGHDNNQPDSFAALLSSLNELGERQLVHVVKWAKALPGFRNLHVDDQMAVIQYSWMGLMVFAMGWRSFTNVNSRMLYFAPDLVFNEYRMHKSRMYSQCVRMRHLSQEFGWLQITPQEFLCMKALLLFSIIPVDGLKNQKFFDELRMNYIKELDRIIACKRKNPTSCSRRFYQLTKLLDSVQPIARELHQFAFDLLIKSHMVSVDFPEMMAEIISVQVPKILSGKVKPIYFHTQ

COc1cc(/C=C(\C(=O)/C=C/C2=C(C)CCCC2(C)C)C(=O)/C=C/c2ccc(O)c(OC)c2)ccc1O
IC50 (CWR22R): 2.2 µM | IC50 (PC-3 [1]): 4.2 µM | IC50 [2]: 2.5 µM | Activity (PC-3 [3]): Active | Activity [4]: Active | Activity (PC-3 [5]): Active | Activity (LNCaP [6]): Dose-dependent effect | IC50 (LNCaP [7]): 1.3 µM | Activity [8]: inactive | Activity [9]: inactive | Activity (PC-3 [10]): inactive | Activity [11]: inactive | IC50 [12]: 1.6 µM | Activity (PC-3 [13]): inactive | Activity (LNCaP [14]): inactive
